This is a sample that favours compounds with a hit; in the whole collection about 1.4% have one here.
MOR-DOR ag-1 – agonists of OPRM1-OPRD1 heterodimerization, primary screen, cell-based, luminescence | activation, % at 9.3 µM | 340,000 compounds, 0.3% hits | Mu-type opioid receptor (Homo sapiens) + Delta-type opioid receptor (Homo sapiens), … | cells
Lipid droplet – inhibitors of hepatocyte lipid droplet formation, primary screen, imaging, high-throughput imaging, BODIPY stain; 240,000 compounds, 0.4% hits; AID 1656, 2009; AML12 mouse hepatocytes, oleate lipid droplets; inhibition, % at 6.5 µM;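 active = lipid droplet intensity inhibited by at least 50%, with more than 500 cells counted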
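Test system: AML12 mouse liver cells; schedule: overnight exposure; technique: high-content imaging of BODIPY-stained droplets and DAPI nuclei; read-out: % inhibition of corrected integrated BODIPY droplet signal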
HTR5A inv ag – HTR5A inverse agonists in luminescence cell assay, primary screen, counter-screen for OPRM1-OPRD1 heterodimer inverse agonist project, full-deck HTS | 5-hydroxytryptamine receptor 5A (Homo sapiens), P47898 | HTR5A cell line, inverse agonism | inhibition, % at 9.3 µM | 340,000 compounds, 0.083% hits | AID 504634, 2011; in the data active = inhibition mostly above about 23%, no sharp cut-off; inactive = mostly below about 18%
HTR5A ag ctr – HTR5A agonists in luminescence cell assay, primary screen, counter-screen for OPRM1-OPRD1 heterodimer agonist project, full-deck HTS. 340,000 compounds, 0.61% hits. cell-based. activation, % at 9.3 µM; in the data active = activation mostly above about 9.5%, no sharp cut-off; inactive = mostly below about 7.6%
OPRM1-OPRD1 inv – inverse agonists of MOR-DOR heterodimerization, primary screen, cell-based, luminescence; cell-based MOR-DOR heterodimer luminescence, inverse agonism; inhibition, % at 9.3 µM; 340,000 compounds, 0.21% hits; in the data active = inhibition above about 22%, passing the limit was not always enough
MOR-DOR ag-2 – OPRM1-OPRD1 heterodimerization promoters, counter-screen for HTR5A agonist project, cell-based, luminescence; AID 504913, 2011; shares compounds with HTR5A ag ctr; 800 compounds, 13% hits; activation, % at 9.3 µM; U2OS counter-screen cells, complementation luminescence, 3 h
HTR5A ag confirm – HTR5A agonists, retest of hits, confirmation, cell-based, luminescence | AID 504915, 2011 | activation, % at 9.3 µM | shares compounds with HTR5A ag ctr | HTR5A agonist cell assay | 800 compounds, 17% hits; in the data active = activation above about 17%
Of the large screens only hits and unclear results are named; the others gave an inactive call (follow-up assays come after a bar, where shown); ! = not confirmed by another sample. Rule as the data show it, unless noted: active = activation above about 18%; inactive = the rest.

Cc1cc(C)c(S(=O)(=O)NCCc2cc3ccc(C)c(C)c3[nH]c2=O)c(C)c1	HTR5A ag ctr 16.8 | MOR-DOR ag-2 inactive | HTR5A ag confirm inactive
COc1ccc(CNC(=O)Cn2nc(C(F)(F)F)c(Br)c2C)cc1	none (no result: Lipid droplet)
COc1ccc(N2C(=O)CCC(C(=O)O)C2c2ccc(F)cc2)cc1 (stereo not given)	HTR5A ag ctr 16 (no result: Lipid droplet) | MOR-DOR ag-2 inactive | HTR5A ag confirm inactive
O=[n+]1c2c(n([O-])c3cc(F)c(N4CCCC4)cc31)CCCC2	HTR5A ag ctr 15 (no result: Lipid droplet) | MOR-DOR ag-2 inactive | HTR5A ag confirm 40
CC(C)Oc1ccc(/C=C/C(=O)NCC2COc3ccccc3O2)cc1 (stereo not given)	none
O=S(=O)(Nc1ccc(Br)cn1)c1ccc(Cl)s1	none
CC(C)(C#CC(O)(c1ccccc1)c1ccccc1)N1CCCC1	none
CCC(C)NC(=O)c1cc(-c2ccc(OC)cc2)on1 (stereo not given)	none
CC(=O)Nc1ccc(S(=O)(=O)N2CCN(C(=O)c3ncoc3-c3ccccc3C)CC2)cc1	none
CN(C)c1cccc(NC(=O)Cc2ccc(F)cc2)c1	HTR5A ag ctr 17.7 (no result: Lipid droplet) | MOR-DOR ag-2 inactive | HTR5A ag confirm inactive
O=C(Nc1cccc(S(=O)(=O)N2CCCCC2)c1)c1ccc(N2CCCC2=O)cc1	none (no result: Lipid droplet)
CN(c1ccccc1)S(=O)(=O)c1ccc(Cl)c(C(=O)Nc2ccccc2N2CCOCC2)c1	none (no result: Lipid droplet)
COc1ccc2oc(=O)c(C(=O)N3CCc4ccccc43)cc2c1	HTR5A ag ctr 15.0 | MOR-DOR ag-2 inactive | HTR5A ag confirm inactive
Cc1cc(C)n2nc(C(=O)N/N=C/c3ccccc3Cl)nc2n1	none
O=C(CNc1ccc(F)cc1)N/N=C1\CCCc2ccccc21	HTR5A ag ctr 15.9 | MOR-DOR ag-2 inactive | HTR5A ag confirm 17.1
CN(Cc1ccccc1)c1ccc(N2C(=O)CCCC2=O)cc1[N+](=O)[O-]	none
CCCCCCCCCn1c2c(c(=N)c3c1CCC3)CCC2	HTR5A ag ctr 25 | MOR-DOR ag-2 inactive | HTR5A ag confirm inactive
CC(=O)N/C(=C/c1ccc(OS(=O)(=O)c2ccc(C)cc2)cc1)C(=O)Nc1ccc(C(=O)O)cc1	none
O=C(NCc1ccco1)c1cc2ccccc2o1	none (no result: Lipid droplet)
CCCN1C[C@H](CSC)C[C@@H]2c3cccc4[nH]cc(c34)C[C@H]21	HTR5A ag ctr 90 | MOR-DOR ag-2 38 | HTR5A ag confirm inactive
O=C(NCCc1c[nH]c2ccccc12)C(=O)NCC1OCCN1S(=O)(=O)c1ccccc1 (stereo not given)	HTR5A ag ctr 36 | MOR-DOR ag-2 inactive | HTR5A ag confirm 57
O=C(NCCCNC(=O)c1ccccn1)c1ccc(Cl)cc1	HTR5A ag ctr 18 | MOR-DOR ag-2 inactive | HTR5A ag confirm inactive
COc1ccc(OC)c(NC(=O)COC(=O)c2cc3c(s2)CCC3)c1	HTR5A ag ctr 15 | MOR-DOR ag-2 inactive | HTR5A ag confirm inactive
C=CCNC(=O)c1onc(CSc2ccc(F)cc2)c1C(=O)NCC=C	HTR5A ag ctr 22.0 (no result: Lipid droplet) | MOR-DOR ag-2 inactive | HTR5A ag confirm inactive
O=C(NCCc1c[nH]c2ccccc12)C(=O)Nc1cc2c3c(c1)CC(=O)N3CCC2	HTR5A ag ctr 16.1 (no result: Lipid droplet) | MOR-DOR ag-2 31.3 | HTR5A ag confirm inactive
CCOC(=O)c1c(C)[nH]c(C)c1S(=O)(=O)N(C)CC(=O)Nc1ccccc1	none
N/C(=N\OC(=O)c1ccc2ccccc2c1)c1ccccn1	HTR5A ag ctr 16.2 | MOR-DOR ag-2 inactive | HTR5A ag confirm inactive
C/C(=N\NC(=O)c1ccccc1O)c1ccc(Br)s1	HTR5A ag ctr 15 | MOR-DOR ag-2 inactive | HTR5A ag confirm 28
CC[C@@]1(C(=O)OC)N[C@H](CN(C)C(=O)COc2ccccc2)[C@@H]2C(=O)N(Cc3ccccc3)C(=O)[C@@H]21	none (no result: Lipid droplet)
O=C1Nc2c(Br)cccc2C1=O	none (no result: Lipid droplet)

Screening results (PubChem BioAssay)
